Measurements as given in the EternaBench riboswitch data.

System: MS2 coat protein
Assay: apparent Kd, MS2 coat protein; higher = weaker binding; RNA-MaP array
Method in brief: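 Designed RNAs were transcribed on an Illumina sequencing chip from sequenced DNA templates. They were incubated at room temperature with fluorescently labeled MS2 coat protein at 1.5 nM to 3 μM, for 0.8–1.5 h at the lowest to 10–20 min at the highest concentrations, in Tris-HCl pH 7.5 buffer with KCl, MgCl2, BSA, DTT, tRNA and Tween20, with or without input ligand. Apparent Kd is the median of per-cluster binding-curve fits. Designs measured on fewer than 10 clusters were excluded.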

[1] = designed as: OFF switch for flavin mononucleotide, no ligand
[2] = ligand present: flavin mononucleotide, designed as: OFF switch for flavin mononucleotide
[3] = designed as: ON switch for flavin mononucleotide, no ligand
[4] = ligand present: flavin mononucleotide, designed as: ON switch for flavin mononucleotide
[5] = designed as: OFF switch for tryptophan, no ligand
[6] = ligand present: tryptophan, designed as: OFF switch for tryptophan

CCUGGAUCAGAUCUUAAAGGCGGUUCUGAUACCAGUCUUUUCCGAGACCCUUGGCAGCAGAACACAUGAGGAUCACCCAUGUAAA
apparent Kd (designed as: OFF switch for theophylline, no ligand): 0.0524 µM
apparent Kd (ligand present: theophylline, designed as: OFF switch for theophylline): 0.0466 µM

AGCCAAUAAGGAUAUACAUUUAGAGAUCAUCGUACAAAGUAACAUGAGGAUCACCCAUGUAGAAGGUAUGCAGC
apparent Kd [1]: 0.0102 µM
apparent Kd [2]: 0.0113 µM

UCGAGUAAGGAGAAGGACUAAUGGACUCACAAAGUAGGAUAUCCUGAACAUGAGGAUCACCCAUGUUGAUGUAACAUGUACUGG
apparent Kd [3]: 0.118 µM
apparent Kd [4]: 0.0801 µM

CCAUGCGUUGAGAAGGUGCUCGGGAAUCCACAUGAGGAUCACCCAUGUUGACUAGUAAGGCAUCGCAAGGAUAUCAGCUAUCUC
apparent Kd [1]: 0.0288 µM
apparent Kd [2]: 0.0253 µM

GCAUCAUGAACGGCCGCCACUAAGGAAUGAGCGGCUCUUGCGAUACAUGAGGAUCACCCAUGUCUUAGGACCGGGUUCAUUGUCA
apparent Kd (designed as: ON switch for tryptophan, no ligand): 0.234 µM
apparent Kd (ligand present: tryptophan, designed as: ON switch for tryptophan): 0.127 µM

UUGCAGGCAGGAUAUACGGUAUAUAACAUGAGGAUCACCCAUGUUCUUCACGAUCCCUGCGUAGAAGGGCCACAUU
apparent Kd [1]: 0.00496 µM
apparent Kd [2]: 0.00525 µM

CAUCGUCGGUCGGCCGCCACUACUGGACAUGAGGAUCACCCAUGUGGCCCGCUGUAUUAACCGCGUAGGACCGGGACGGGAGGUA
apparent Kd [5]: 0.03 µM
apparent Kd [6]: 0.0329 µM

AUUCAAAUAACAGGAUAUGACAUAAACUACGAAUCAGAAGGGUUACAUAAAUCAACAUGAGGAUCACCCAUGUAUACUCCACAA
apparent Kd [3]: 0.0175 µM
apparent Kd [4]: 0.0117 µM

UUCGUCGGACACACACAUGAGGAUCACCCAUGUAUCUCAAUCAGAAGGGUAUCACCGGAUAGGGUACAGGAUAUGACUACUAUA
apparent Kd [3]: 0.043 µM
apparent Kd [4]: 0.0223 µM

CGACCGCACGAGAAGGCUAGACAGCGGCGAUCUAGAGGAUAUCGACAUUCAACAUGAGGAUCACCCAUGUGAUUCCAACAAGCU
apparent Kd [1]: 0.0578 µM
apparent Kd [2]: 0.0696 µM

CGUAACCAAGGAUAUACAUGAGGAUCACCCAUGUAUCGGGUCGGUCUGGGUCCAAUAAGUAGAAGGUGGCUGAU
apparent Kd [1]: 0.0293 µM
apparent Kd [2]: 0.0397 µM

UUGAUCUCGUAGAAGGGAGAGAUUGAGGGCUUCUCAGGAUAUACGAAUCCUCUGUGGCUAUGUUACAUGAGGAUCACCCAUGUC
apparent Kd [1]: 0.791 µM
apparent Kd [2]: 0.355 µM

CGACUAACGUGAGGAUAUAGUCCGGAAAGACAUUUUCGUCAAGACAUGAGGAUCACCCAUGUCCUCUAGAAGGCACUCGGAACA
apparent Kd [3]: 0.0451 µM
apparent Kd [4]: 0.0305 µM

GCUACACAUGAGGAUCACCCAUGUAUGCAUAGACGAGGAUAUAGACCACCUCCCGGGAUACUAGAAGGCGUGAUAU
apparent Kd [3]: 0.0193 µM
apparent Kd [4]: 0.0103 µM

AAUGGGCGAGUAGAGCAUAAUUUCCACUCCCGAGGACCGGUACGGCCGCCACUCGUUCGCUCACAUGAGGAUCACCCAUGUGGUC
apparent Kd [5]: 0.0323 µM
apparent Kd [6]: 0.0572 µM

UUAUAGGAAGGAUAUACAUGAGGAUCACCCAUGUUCAAACCAACGCACUAUCAUAAAUGUAGAAGGACCAACCC
apparent Kd [1]: 0.0119 µM
apparent Kd [2]: 0.0101 µM

CAUUGAGCAGCUGAUACCAGUGCCUGAACUUACAUGAGGAUCACCCAUGUAUGCCCAAAACACCCUUGGCAGCAGAGGAAGAUCG
apparent Kd (designed as: ON switch for theophylline, no ligand): 0.0145 µM
apparent Kd (ligand present: theophylline, designed as: ON switch for theophylline): 0.0139 µM

GGGCGUGGAGUAGGAUAUCCUGUAUACAUGAGGAUCACCCAUGUACAUAUCUAGUAUUACCGUUUGGAGAAGGACUGUUGGGCU
apparent Kd [3]: 0.0115 µM
apparent Kd [4]: 0.00971 µM

GAUUUGUGAGGAUAUCAUUAGAAACAAGUAUGAGGCGAAAGUGAGAAGGCACAUGAGGAUCACCCAUGUUGGAA
apparent Kd [1]: 0.015 µM
apparent Kd [2]: 0.0157 µM

CUUGUAACCUAAGGAUAUGAUUAGGGCAUCACAUGAGGAUCACCCAUGUGGCGUGAUCCGAGCCUUCAGAAGGUAGGGGAGCAU
apparent Kd [1]: 0.475 µM
apparent Kd [2]: 0.479 µM

AUUGGAGACUGGUACAUGAGGAUCACCCAUGUUAAUAACAGUAGAAGGCCCGCGGUUAGAAGAUGGGAGGAUAUACACGUGGGU
apparent Kd [1]: 0.0104 µM
apparent Kd [2]: 0.0178 µM
